Data on one molecule can be found in ChEMBL document CHEMBL5107946, “SF5- and SCF3-substituted tetrahydroquinoline compounds as potent bactericidal agents against multidrug-resistant persister Gram-positive bacteria” (RSC Med Chem, 2021).

Data set [1] relates to Staphylococcus aureus. The experiment in a line: Antibacterial activity against methicillin-resistant Staphylococcus aureus USA300 assessed as fold increase in MIC incubated for 30 days by resistance development based broth microdilution assay. Format: functional. Particulars: time 30 day. A digest of the protocol: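 Multi-step resistance selection over 30 days. MIC determined first. Each day, 5 μL from the turbid well just below the MIC was diluted 1:1000 in CA-MHB and used as inoculum for the next broth microdilution MIC. Resistance defined as a rise of more than four-fold over the starting MIC.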

Data set [2] deals with Staphylococcus aureus. The experiment in a line: Bactericidal activity against persister methicillin-resistant Staphylococcus aureus ATCC 33592 assessed as reduction in colony forming unit at 1 x MIC incubated for 6 hrs by Time-kill analysis. The format is functional, organism-based. A digest of the protocol: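 Stationary-phase (persister) time-kill. Overnight TSB culture diluted 1 in 10 in TSB directly (about 2.92 × 10^6 CFU per mL), with no regrowth step. Exposed at 1× or 4× MIC in triplicate at 37 °C. Samples taken at 0, 2, 4 and 6 h, serially diluted in PBS, plated on TSA in duplicate and incubated 18–24 h.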

For data set [3], the system named is Staphylococcus aureus. The experiment in a line: Antibacterial activity against methicillin-resistant Staphylococcus aureus ST239 (ARLG 1665) assessed as bacterial growth inhibition incubated for 18 to 20 hrs by CLSI based broth microdilution assay. Particulars: time 18-20 hrs. The format is functional. The method, boiled down: (§1)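 CLSI broth microdilution; compounds and control antibiotics made up at 10 mg mL−1 in DMSO (stock), serially diluted 1:2 across the plate. Inoculum adjusted to 0.5 McFarland, then diluted 1:100 into wells. Plates incubated static at 37 °C for 18–20 h before MIC read.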

The subject of the next data set is Listeria monocytogenes. The experiment in a line: Antibacterial activity against Listeria monocytogenes ATCC 19115 assessed as bacterial growth inhibition incubated for 18 to 20 hrs by CLSI based broth microdilution assay. Format: functional. Particulars: time 18-20 hrs. A digest of the protocol: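 MIC by CLSI broth microdilution. Compounds were made as 10 mg mL−1 DMSO stocks and serially diluted 1:2. Inoculum was set to 0.5 McFarland and diluted 1:100 into the wells. Plates were incubated static at 37 °C for 18–20 h before reading the MIC.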

In data set [4] the test system is Staphylococcus aureus. The experiment in a line: Antibacterial activity against Staphylococcus aureus ATCC 25923 assessed as bacterial growth inhibition at 16 ug/ml incubated for 18 to 20 hrs by CLSI based broth microdilution assay. Format: functional, organism-based. The note with it: dose 16.0 µg/ml, time 18-20 hrs. A digest of the protocol: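 Single-concentration screen at 16 μg mL−1 final. Overnight TSB culture was diluted 1:1000 in cation-adjusted MHB and grown to early exponential phase. 1 mL of culture was added to compound in glass tubes and incubated overnight at 37 °C. OD600 was read and normalized to the DMSO control after subtracting medium-only OD.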

Data set [5] relates to Staphylococcus aureus. The experiment in a line: Antibacterial activity against methicillin-resistant Staphylococcus aureus USA300 (ARLG 1567) assessed as bacterial growth inhibition incubated for 18 to 20 hrs by CLSI based broth microdilution assay. Format: functional. Particulars: time 18-20 hrs. A digest of the protocol:
as §1

In data set [6] the test system is Staphylococcus aureus. The experiment in a line: Bactericidal activity against methicillin-resistant Staphylococcus aureus ATCC 33592 assessed as reduction in colony forming unit at 4 x MIC incubated for 18 to 24 hrs by Time-kill analysis. The format is functional, organism-based. The note with it: time 18-24 hrs. The method, boiled down: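 Log-phase time-kill. Overnight TSB culture diluted 1:1000 and grown to OD600 0.6, then diluted 1 in 10 in TSB (about 2.92 × 10^6 CFU per mL). Exposed at 1× or 4× MIC in triplicate at 37 °C. Samples taken at 0, 2, 4, 8, 12 and 24 h, serially diluted in PBS, plated on TSA in duplicate and counted after 18–20 h.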

For data set [7], the system named is Staphylococcus aureus. The experiment in a line: Antibacterial activity against methicillin-resistant Staphylococcus aureus USA300 (ARLG 1570) assessed as bacterial growth inhibition incubated for 18 to 20 hrs by CLSI based broth microdilution assay. The note with it: time 18-20 hrs. Format: functional. The method, boiled down: as §1
The next data set concerns Enterococcus faecalis. The experiment in a line: Bactericidal activity against Enterococcus faecalis ATCC 29212 assessed as reduction in colony forming unit incubated for 20 hrs. Format: functional. The method, boiled down:
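Follows the broth microdilution MIC plate. 4 μL taken from each well without growth, spotted in duplicate on tryptic soy agar and incubated static at 37 °C for 20 h. MBC taken as the concentration giving 99.9% reduction in CFU.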

A further data set relates to Erythrocyte. The experiment in a line: Cytotoxicity against human RBC at 20 ug/ml incubated for 30 mins by spectrophotometric method. Format: toxicity, cell-based. The note with it: 0.5 h, dose 20 µg/ml. The method, boiled down: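 Hemolysis of 5% human RBCs exposed to compound at 5–20 μg mL−1 for 30 min at 37 °C. Intact cells were pelleted by centrifugation and supernatant absorbance read at 540 nm. Values are percent of 1% Triton X-100 lysis, with DMSO as negative control. Triplicate.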

Data set [8] relates to Staphylococcus aureus. The experiment in a line: Antibacterial activity against methicillin-resistant Staphylococcus aureus USA300 (ARLG 1568) assessed as bacterial growth inhibition incubated for 18 to 20 hrs by CLSI based broth microdilution assay. The format is functional. Particulars: time 18-20 hrs. A digest of the protocol:
as §1

The structures appear in SMILES notation. Converted amounts (≈) assume the structure as drawn. The source made the active and inactive calls.

For `FC(F)(F)c1n[nH]cc1[C@@H]1Nc2ccc(S(F)(F)(F)(F)F)cc2[C@H]2[C@@H]3CC[C@@H](C3)[C@H]21`, the “fold change (FC)” value with Staphylococcus aureus [1] came out at 1. Further, the result in the data set on Staphylococcus aureus [2], with Staphylococcus aureus [4] and in the data set with Staphylococcus aureus [6] was Active. Also, the minimal inhibitory concentration (MIC) in the data set with Staphylococcus aureus [3], in the data set with Listeria monocytogenes, in the data set with Staphylococcus aureus [5], in the data set on Staphylococcus aureus [7] and in the data set with Staphylococcus aureus [8] was 2 µg/mL (≈ 4.35 µM) each time. In addition, the MBC in the data set with Enterococcus faecalis is 8 µg/mL (≈ 17.4 µM). In addition, in the data set on Erythrocyte, the Activity entry was “Non-Toxic”.
